Target: Muscarinic acetylcholine receptor M3 (Homo sapiens) (UniProt P20309)
Assay: Positive allosteric modulation of recombinant human muscarinic acetylcholine receptor M3 expressed in CHOK1 cells assessed as increase in carbachol-induced intracellular calcium flux preincubated for 5 mins followed by carbachol addition by Fluo4-AM dye based FLIPR assay
Type: functional, cell-based
Conditions: CHO-K1
Outline: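 Human M3 in CHO-K1 cells, Fluo-4 AM loaded (3.1 μM, ~2 h, room temperature). Test substance at 0.01–30 μM added ~5 min before a carbachol concentration series (0.0024 nM–100 μM); Ca2+ flux read on FLIPR Tetra to give carbachol concentration-response curves, with DMSO as vehicle.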

Muscarinic acetylcholine receptor M3 (Homo sapiens), sequence (P20309 whole entry, looked up): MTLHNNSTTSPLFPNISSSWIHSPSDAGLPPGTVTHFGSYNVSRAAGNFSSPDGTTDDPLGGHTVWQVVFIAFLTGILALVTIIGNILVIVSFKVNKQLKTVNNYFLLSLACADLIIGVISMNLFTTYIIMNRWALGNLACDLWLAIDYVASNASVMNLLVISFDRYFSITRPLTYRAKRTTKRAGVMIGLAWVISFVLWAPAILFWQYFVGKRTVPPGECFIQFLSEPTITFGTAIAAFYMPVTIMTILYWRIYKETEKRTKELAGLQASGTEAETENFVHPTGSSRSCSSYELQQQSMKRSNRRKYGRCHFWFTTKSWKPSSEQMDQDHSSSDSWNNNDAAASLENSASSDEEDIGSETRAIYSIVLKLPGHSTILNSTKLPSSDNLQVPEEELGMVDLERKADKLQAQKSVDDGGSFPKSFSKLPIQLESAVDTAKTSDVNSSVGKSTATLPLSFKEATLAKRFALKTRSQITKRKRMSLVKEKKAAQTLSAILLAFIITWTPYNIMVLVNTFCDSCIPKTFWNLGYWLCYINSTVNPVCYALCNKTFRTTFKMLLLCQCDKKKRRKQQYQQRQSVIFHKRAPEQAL

Activity: Dose-dependent effect
SMILES: CC[C@@H]1CCCN1Cc1sc(NC(=O)c2cnc(N3CCC(C(=O)O)CC3)cn2)nc1-c1ccc(OC)c(C(F)(F)F)c1.Cl.Cl
